Assay results gathered from unrelated publications.
Each line is one published result; the experiments were not run side by side.
CDK1 with cyclin B: Cyclin-dependent kinase 1, with cyclin B (CDK1, Homo sapiens, UniProt P06493)
CDK1: Cyclin-dependent kinase 1 (CDK1, Homo sapiens, UniProt P06493)
CDK1 with cyclin A: Cyclin-dependent kinase 1, with cyclin A (CDK1, Homo sapiens, UniProt P06493)

Structure (SMILES)	target	test	conditions	endpoint	value
Cc1ccc(Nc2nccc(N(C)c3ccc4c(C)n(C)nc4c3)n2)cc1S(N)(=O)=O	CDK1 with cyclin B	enzyme activity, inhibitor	10 µM	inhibition	29%
c1ccc(CNc2nc(N3CCOc4ccccc43)nc3c2CCCC3)cc1	CDK1	target engagement in cells, inhibitor, chemoproteomics	20 mM	inhibition	-6.5%
CC(C)c1ccc(NC(=O)c2cccs2)c(-c2nc3ccccc3[nH]c2=O)c1	CDK1 with cyclin B	enzyme activity, inhibitor	1 µM	activity vs control	107%
CC(C)(O)[C@H]1CC[C@H](Nc2ccc3ncc(-c4cccc(C(F)(F)F)c4)n3n2)CC1	CDK1 with cyclin B	enzyme activity, inhibitor	1 µM	remaining activity	66.9%
CNC(=O)c1cc(Oc2ccc(NC(=O)Nc3ccc(Cl)c(C(F)(F)F)c3)cc2)ccn1	CDK1 with cyclin B	enzyme activity, inhibitor	10 µM	inhibition	10%
CC(C)(C)c1nc(-c2cccc(NS(=O)(=O)c3c(F)cccc3F)c2F)c(-c2ccnc(N)n2)s1	Cyclin-dependent kinase 1, with cyclin A2 (CDK1, Homo sapiens, UniProt P06493)	enzyme activity, inhibitor, radiometric	1 µM	remaining activity	84%
Cc1cnc(NC2CCOCC2)nc1-n1cnc(C(=O)NC(CN)c2cc(F)cc(Cl)c2)c1 (stereo not shown)	CDK1 with cyclin B	enzyme activity, inhibitor, radiometric	1 µM	remaining activity	20%
CC(C)n1cnc2c(Nc3cccc(Cl)c3)nc(NCCO)nc21	CDK1 with cyclin A	cell-free assay	0.5 µM	remaining signal	78.5%
CCN(CC)CCNC(=O)c1c(C)[nH]c(/C=C2\C(=O)Nc3ccc(F)cc32)c1C	CDK1 with cyclin B	enzyme activity, inhibitor	10 µM	inhibition	10%
COc1cc2ncnc(Nc3ccc(Oc4ccccc4)c(C)c3C)c2cc1OC	CDK1 with cyclin B	enzyme activity, inhibitor	1 µM	inhibition	3%
O=C(Nc1cnn(-c2csc(C(=O)NC3COC3)c2)c1)Nc1c(F)cccc1Cl	CDK1 with cyclin B	enzyme activity, inhibitor	5 µM	remaining activity	105%
C=CC(=O)Nc1cc(Nc2nccc(Nc3cc(Cl)c(F)cc3C(C)(C)O)n2)c(OC)cc1N1CC[C@@H](N(C)C)C1	CDK1 with cyclin B	enzyme activity, inhibitor	1 µM	inhibition	-13%
Cc1sc(C(=O)NC2COC2)cc1-n1cc(NC(=O)Nc2c(F)cccc2Cl)cn1	CDK1 with cyclin B	enzyme activity, inhibitor	10 µM	remaining activity	92.7%
Cc1ccc(-n2nc(C(C)(C)C)cc2NC(=O)Nc2ccc(OCCN3CCOCC3)c3ccccc23)cc1	CDK1 with cyclin B	enzyme activity, inhibitor	10 µM	inhibition	-6%
COc1cc(OC)c(C=C2C(O)=Nc3ccccc32)c(OC)c1	CDK1 with cyclin B	cell-free assay	0.5 µM	remaining signal	83%
CC(C)(C)c1nc2c(s1)c1nc(N)ncc1c1ccc(NS(=O)(=O)c3c(F)cccc3F)c(F)c12	Cyclin-dependent kinase 1, with cyclin B1 (CDK1, Homo sapiens, UniProt P06493)	enzyme activity, inhibitor, radiometric	1 µM	remaining activity	89%
O=C1Nc2ccc(Cl)cc2C1=Cc1cc(Cl)c(O)c(Cl)c1	CDK1 with cyclin A	cell-free assay	0.5 µM	remaining signal	91.9%
Nc1nc(Nc2ccc(S(N)(=O)=O)cc2)sc1C(=O)c1ccccc1[N+](=O)[O-]	CDK1	enzyme activity, inhibitor	0.1 µM	inhibition	90 to 93%
O=C1NC(=O)c2cc(Nc3ccc(F)cc3)c(Nc3ccc(F)cc3)cc21	CDK1 with cyclin B	cell-free assay	0.5 µM	remaining signal	103%
Cc1cc(NC(=O)c2cccc3cc(-c4cccc5[nH]nc(N)c45)ccc23)ccc1F	CDK1 with cyclin B	enzyme activity, inhibitor	0.1 µM	activity vs control	95%
O=Nc1c(-c2c(O)[nH]c3ccccc23)[nH]c2ccccc12	CDK1 with cyclin A	cell-free assay	0.5 µM	remaining signal	88.4%
CCCOc1ccc(OC)c(F)c1C(=O)c1ccc(C(=O)N[C@@H]2CNC[C@H]2NC(=O)c2ccc3[nH]ncc3c2)cc1	CDK1 with cyclin B	enzyme activity, inhibitor	10 µM	remaining activity	102%
O=C1NC(=O)c2c1c1c3ccccc3[nH]c1n1cncc21	CDK1 with cyclin A	cell-free assay	0.5 µM	remaining signal	94.8%
O=C(Nc1cnn(-c2csc(C(=O)NC3COC3)c2)c1)Nc1ccccc1Cl	CDK1 with cyclin B	enzyme activity, inhibitor	5 µM	remaining activity	92.6%
CC(C)[C@H](CO)Nc1nc(Nc2cccc(Cl)c2)c2ncn(C(C)C)c2n1	CDK1 with cyclin B	cell-free assay	0.5 µM	remaining signal	34.9%
Cc1ccc(NC(=O)c2ccc(C)c(C(F)(F)F)c2)cc1C#Cc1nn(C2CCC(O)CC2)c2ncnc(N)c12 (stereo not shown)	CDK1 with cyclin B	cell-free assay	10 µM	remaining signal	104%
N#CCCc1ccc2c(c1)-c1[nH]c3ccc([N+](=O)[O-])cc3c1CC(=O)N2	CDK1 with cyclin A	cell-free assay	0.5 µM	remaining signal	24.8%
CNCc1ccc(-c2cc(-c3nc(-c4ccc(S(=O)(=O)C(C)C)cc4)cnc3N)on2)cc1	CDK1 with cyclin B	enzyme activity, inhibitor	2 µM	inhibition	6%
